# FLuc stim CS: firefly luciferase counter-screen for stimulation assays. ATPlite luciferase biochemical, luminescence, 10 min; 0 = ATP-free wells, 1 = DMSO control. 200,000 tested, under 10 active. activation factor at 10 µM. AID 1027. P08659;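 active = luciferase activation factor, scaled between plate controls, of at least 2 with compound at 10 µM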
# Target sequence (P08659 whole entry, looked up): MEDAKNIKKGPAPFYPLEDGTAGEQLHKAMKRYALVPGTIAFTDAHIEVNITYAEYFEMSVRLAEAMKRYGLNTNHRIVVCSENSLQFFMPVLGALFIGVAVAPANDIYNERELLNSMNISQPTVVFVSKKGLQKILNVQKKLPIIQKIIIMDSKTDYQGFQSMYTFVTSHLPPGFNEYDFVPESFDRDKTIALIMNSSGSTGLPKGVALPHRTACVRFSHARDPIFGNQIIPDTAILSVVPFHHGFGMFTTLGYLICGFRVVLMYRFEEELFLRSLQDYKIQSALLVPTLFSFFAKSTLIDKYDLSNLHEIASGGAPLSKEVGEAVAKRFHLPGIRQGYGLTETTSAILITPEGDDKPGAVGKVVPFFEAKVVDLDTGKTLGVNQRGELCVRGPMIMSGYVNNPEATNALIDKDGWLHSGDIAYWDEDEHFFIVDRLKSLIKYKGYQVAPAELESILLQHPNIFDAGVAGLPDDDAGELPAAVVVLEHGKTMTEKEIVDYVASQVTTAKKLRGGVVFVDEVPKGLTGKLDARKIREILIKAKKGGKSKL
#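 Assay system: Luciferase/luciferin reagent mix; Medium: PBS as buffer for the ATP substrate; Dosing: test compounds dosed from 2 mM stocks in 100% DMSO; Times: 10 min, room temperature; Signal: luminescence from luciferase reaction; Read-out: luciferase activation; Controls: No-ATP low control, compound-free enzyme-plus-ATP high control.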
# TRAIL sens C8: sensitizes caspase-8 expressing cells to TRAIL | NB7+C8 cells + TRAIL, ATPlite viability luminescence | inhibition (viability loss, TRAIL sensitization), % at 10 µM | actives 1% (n = 360,000) | AID 624354;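 active = compounds causing at least 50% loss of cell viability in the single-dose screen, relative to plate controls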
# FLuc inh counter: counter-screen for luciferase assay inhibitors: firefly luciferase inhibition | ATPLite firefly luciferase biochemical luminescence, 10 min | actives 1.5% (n = 200,000) | inhibition, % at 10 µM;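 active = inhibition above about 50% when tested at 10 µM, limit read from the data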
# PPC-1+TRAIL kill: compounds killing PPC-1 cancer cells with TRAIL present (potentiator screen, no TRAIL-free arm); PPC-1 cells + TRAIL, ATPLite viability luminescence; AID 1443; cell killing (% activity), % at 4 µM or 5 µM; actives 0.41% (n = 220,000);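 active = cell killing above 50% in the first pass at 4 µM, then a duplicate retest at 5 µM averaging 50% or more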;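 note: plate controls were cells with TRAIL plus DMSO for no effect and medium-only wells lacking cells for full effect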
# PPC-1 tox: kills PPC-1 cells. shares compounds with PPC-1+TRAIL kill. PPC-1 viability, ATPlite luminescence, overnight. cytotoxicity, % at 5 µM. actives 50% (n = 1,200). AID 1447;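 active = reconfirmed compounds whose average cytotoxicity reaches 50% or more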;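 note: 0% = DMSO-treated cells and 100% = wells holding medium but no cells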
# Starred values were filed as active, the others as inactive; / = no result shown. Sampled rows, rich in hits. Any-hit rate of the full collection: about 1.5%.
SMILES,FLuc stim CS,TRAIL sens C8,FLuc inh counter,PPC-1+TRAIL kill,PPC-1 tox
C=CCn1c(-c2ccc(OC)cc2)nc2nc3ccccc3nc21,0.9,27,6,-7,2
CON(C)C(=O)CC1(CN(Cc2ccccc2)C(=O)OC(C)(C)C)CCCCC1,/,4,/,/,/
Cc1cccc(/C=C2\CCC(=C3SCCCS3)C2=O)c1,0.1,82*,93*,78*,80*
O=C(CSc1nnc(CNC(=O)c2ccccc2)o1)c1ccc(Cl)cc1,/,-8,/,/,/
Cc1c(CN2CCN(CC(C)(C)C)C(CCO)C2)[nH]c2ccccc12 (centres undefined),/,4,/,/,/
Cc1cccc(NC(=O)CN2C(=O)N/C(=C/c3cc(C)n(C)c3C)C2=O)c1,1,-10,-4,11,/
Nc1c(C(=O)N2CCOCC2)sc2nc3c(cc12)CCC3,0.7,-3,31,/,/
CC(NS(=O)(=O)c1cccc(C(=O)O)c1)C12CC3CC(CC(C3)C1)C2 (centres undefined),/,3,/,/,/
C(=N\Nc1nc2ccccc2[nH]1)/c1cccc2cccnc12,/,19,/,53*,52*
CN(C)c1ccc(/C=N/NC(=O)c2ccn(C)n2)cc1,/,49,/,39,26
Cc1cc(N=Nc2ccc(C)c(N=Nc3cc(C)c(N)cc3N)c2)c(N)cc1N,/,51*,/,64*,63*
CCC(C)(C)c1ccc(OCCCC[n+]2cccc(C)c2)c(C(C)(C)CC)c1,1.1,14,-7,35,37
O=C(NCCc1c[nH]c2ccccc12)c1cc(S(=O)(=O)N2CCCCC2)ccc1N1CCOCC1,1,-13,-4,11,/
O=S(=O)(c1ccc(Br)cc1)N1CCN(c2ccccc2)CC1,/,-12,/,/,/
O=C(Nc1nc2cc3c(cc2s1)OCCO3)c1ccncc1,0.2,39,76*,38,44
O=C(Nc1ccc2c(c1)OCCO2)c1ccccn1,0.1,75*,93*,43,53*
Cc1sc(NC(=O)c2cccs2)nc1-c1ccccc1,0.9,9,5,-1,/
CCOc1cc(C(=S)N2CCN(C)CC2)ccc1OCC(=O)N1CCOCC1,1,-20,-2,-6,-5
Fc1cccc(NCCc2c[nH]c3ccccc23)n1,/,19,/,/,/
Cc1ccc(C(=O)O/N=C(\N)c2ccccn2)cc1C,/,81*,/,/,/
Clc1cccc(-c2cc3nc4c(c(N5CCOCC5)n3n2)CCCC4)c1,1,17,0,11,12
C=CCNc1ncnc2c1ncn2[C@H]1CN(Cc2cccs2)C[C@@H](CO)O1,/,-1,/,/,/
Cc1ccc(NC(=O)CCC(=O)NNC(=O)c2ccccc2[N+](=O)[O-])c(C)c1,1.1,-2,-6,-10,-7
O=C1C(=Cc2ccc(F)cc2)Cc2ccccc21,/,19,/,/,/
Cc1ccccc1Cn1ccc(NC(=O)CCSc2nc(-c3ccco3)cc(C(F)(F)F)n2)n1,1,10,-5,-2,1
SMILES,FLuc stim CS,TRAIL sens C8,FLuc inh counter,PPC-1+TRAIL kill,PPC-1 tox
NC1=NC[C@H](Cc2ccc(O)cc2)N1CCc1cc(C(F)(F)F)cc(C(F)(F)F)c1,/,1,/,0,/
c1ccc(-c2ccc(-c3nc(-c4ccccn4)no3)cc2)cc1,0.1,90*,94*,90*,90*
Cc1ccccc1-c1cc(-c2ccccc2O)on1,0.6,35,36,19,/
O=C(Nc1ccc2nsnc2c1)c1ccc2c(c1)OCO2,0.3,48,70*,50,52*
O=C(NC1CC1)c1cccc2c1C(=O)c1ccc(N3CCC(Cc4ccccc4)CC3)cc1S2(=O)=O,/,23,/,/,/
CCOc1ccc(-c2ccc(SCC(=O)Nc3nnc(C)s3)nn2)cc1,0.3,62*,65*,74*,75*
O=C(NCC1CCCO1)C(C(=O)c1ccc(F)cc1)n1ccccc1=O (centres undefined),1,5,2,3,/
COCc1cc(=O)[nH]c(-c2csc(C)n2)n1,/,-1,/,10,/
CN1CCN(C(=O)c2ccc(-c3cccs3)s2)CC1,/,30,/,13,/
CCOC(=O)c1ccc(Nc2cc(C)nc(C)c2C(=O)OCC)cc1,1,11,-4,4,-2
O=c1c(Cl)c(N2CCOCC2)cnn1-c1nc2ccccc2[nH]1,0.3,37,71*,20,24
O=C(OC1CCOC1=O)c1ccc2ncsc2c1 (centres undefined),1,9,-4,19,/
Cc1ccc(C(=O)O)c(C(=O)Nc2nc3ccccc3s2)c1,/,14,/,/,/
O=C(O)c1cc(/C=C/c2ccc(N3CCOCC3)cc2)nc2ccccc12,0,87*,97*,90*,91*
CCc1nnc(NC(=O)CSc2ncnc3c2oc2ccccc23)s1,1,-2,-5,11,/
CC(C)(C)[C@H]1COC(=O)CC/C=C\C[C@@H](CC(=O)N[C@H](CO)Cc2ccccc2)C(=O)N1,/,4,/,/,/
CN(C)S(=O)(=O)c1ccc(NC(=O)c2ccccn2)cc1,0.7,6,35,17,/
CCCn1nnnc1NCc1ccccc1C,/,27,/,/,/
COc1ccc(C(=O)c2sc3nc(-c4ccccc4)ccc3c2N)cc1,1,2,-4,6,/
O=c1[nH]cnc2c1ncn2[C@@H]1C[C@@H](O)[C@H](CO)O1,/,-18,/,/,/
Cc1ccc(CNC(=O)c2nnc(CS(=O)(=O)c3ccccc3)o2)cc1,/,9,/,/,/
CN(C)c1ccc(-c2nc3ccccc3n2C)cc1,0,82*,96*,88*,88*
O=S1(=O)CC(N2CCN(CC3CC3)CC2)CN1C1CCCC1 (centres undefined),/,-6,/,/,/
CC1CCCCC1NC(=O)c1cncc(Br)c1 (centres undefined),1,0,-1,23,/
COc1ccccc1C(=O)Nc1ccc2c(c1)nc1n2CCN(Cc2ccccc2)C1,1,1,2,-5,/
SMILES,FLuc stim CS,TRAIL sens C8,FLuc inh counter,PPC-1+TRAIL kill,PPC-1 tox
Cc1ccsc1/C=N/Nc1ccc(C(=O)O)cc1,/,8,/,/,/
CC(C)Oc1ccc(/C=N/NC(=O)C(CSCc2ccccc2)NC(=O)c2ccc([N+](=O)[O-])cc2)cc1 (centres undefined),1.1,15,-5,-19,/
Brc1ccc(Oc2ncc(CN3CCN(c4ccccc4)CC3)s2)cc1,1,4,-3,23,/
O=C(N/N=C/c1cccnc1)c1ccc2c(c1)OCCO2,0.1,81*,91*,55*,59*
CCN1C(=O)[C@H]2[C@@H](c3ccc(OC)cc3)N[C@]3(CCCN(Cc4ccc(F)cc4)C3=O)[C@H]2C1=O,/,-6,/,/,/
O=C1C=C(Nc2ccccc2)C(=O)c2ccccc21,0.6,47,44,36,33
COc1ccc(C(=O)/C(=C/N(C)C)S(=O)(=O)c2ccccc2)cc1,1,33,1,-17,-44
Nc1cc2nsnc2cc1Br,1,96*,-5,0,/
CC(=O)Oc1ccc(/C=C2/Oc3ccccc3C2=O)cc1,/,-5,/,12,/
O=C(Nc1nccs1)c1ccc(-c2ccc(Cl)cc2)o1,0.1,81*,85*,60*,61*

# Screening results as filed in PubChem BioAssay.
